# Assay results gathered from unrelated publications.
# Compare with care: the assays were run in different laboratories.
# Target: Serine/threonine-protein kinase MAK (MAK, Homo sapiens, UniProt P20794)
# One construct used (P20794 1-623): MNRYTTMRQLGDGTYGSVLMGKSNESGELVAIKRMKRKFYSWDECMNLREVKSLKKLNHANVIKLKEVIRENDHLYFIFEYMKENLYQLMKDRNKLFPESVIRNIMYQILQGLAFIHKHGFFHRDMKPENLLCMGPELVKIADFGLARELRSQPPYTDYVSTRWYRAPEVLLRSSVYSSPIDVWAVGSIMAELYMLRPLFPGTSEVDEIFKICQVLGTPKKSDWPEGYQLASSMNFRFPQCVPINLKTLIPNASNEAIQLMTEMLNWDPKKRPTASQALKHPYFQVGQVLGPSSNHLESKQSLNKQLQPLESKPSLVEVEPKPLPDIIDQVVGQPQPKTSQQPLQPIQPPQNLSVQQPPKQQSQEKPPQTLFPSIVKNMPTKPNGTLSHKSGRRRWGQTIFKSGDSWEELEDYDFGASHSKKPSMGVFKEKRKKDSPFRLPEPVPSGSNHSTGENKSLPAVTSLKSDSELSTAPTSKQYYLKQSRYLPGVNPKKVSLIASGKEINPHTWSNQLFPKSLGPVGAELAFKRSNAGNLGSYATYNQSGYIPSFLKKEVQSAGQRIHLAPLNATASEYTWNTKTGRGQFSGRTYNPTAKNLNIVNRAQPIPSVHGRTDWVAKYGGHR
SMILES,test,setting,remaining binding [%]
CN(CCCC(F)(F)F)c1nccc(-c2cnn3ncccc23)n1,binding,1 µM,100
O=C(c1ccc(Nc2ncc(Cl)c(-c3ccc(Cl)s3)n2)cc1)N1CCC(N2CCCC2)CC1,"binding, competition with immobilised ligand",1 µM,85
C=CC(=O)N1CCC(C(=O)NCC(=O)N2CCN(c3nc(-c4cnc(N)nc4C(F)F)nc(N4CCOCC4)n3)CC2)CC1,"binding, competition with immobilised ligand",1 µM,100
O=C(c1ccc(Nc2nccc(-c3cc4ccccc4s3)n2)cc1)N1CCC(N2CCCC2)CC1,"binding, competition with immobilised ligand",1 µM,100
NS(=O)(=O)c1cc(NC(=O)Cc2ccccc2)ccc1Oc1cccc(Cl)c1,"cell-free assay, competition with immobilised ligand",1 µM,100
O=C(c1ccc(Nc2ncc(Cl)c(-c3cc4ccccc4s3)n2)cc1)N1CCC(N2CCCC2)CC1,"binding, competition with immobilised ligand",1 µM,100
CO[C@H]1CC[C@H](CNc2ccc(S(=O)(=O)NC(=O)c3ccc(N4CCN(CC5=C(c6ccc(Cl)cc6)CC(C)(C)CC5)CC4)cc3Oc3cnc4[nH]ccc4c3)cc2[N+](=O)[O-])CC1,"cell-free assay, competition with immobilised ligand",1 µM,90
c1cncc(-c2cccc(Nc3nccc(NC4CCCCC4)n3)c2)c1,"binding, competition with immobilised ligand",10 µM,61
F[C@@H]1CCN(c2nccc(-c3cnn4ncccc34)n2)C1,binding,1 µM,86
CCCCN(CCCC)C(=O)CN1C[C@H](c2cc(OC)c3c(c2)OCO3)[C@@H](C(=O)O)[C@@H]1CC(C)(C)CCC,"cell-free assay, competition with immobilised ligand",1 µM,100
COc1cnc(Nc2cccc(S(N)(=O)=O)c2)nc1N1CCN(c2ccccc2)CC1,"binding, competition with immobilised ligand",1 µM,100
C[C@@H](c1ccc(-n2cnc3c(N)ncnc32)cc1)N1CCc2nn(C)c(Cc3ccccc3)c2C1=O,"binding, competition with immobilised ligand",0.1 µM,82
Cc1cnn2ncc(-c3ccnc(N(C)C)n3)c2c1,binding,1 µM,46
O=C(Nc1c[nH]nc1C(=O)NC1CCNCC1)c1cc(F)cc(F)c1,"binding, competition with immobilised ligand",1 µM,78
N[C@@H]1CCN(c2nccc(-c3cnn4ncccc34)n2)C1,binding,1 µM,100
O=C(N1CCS(=O)(=O)CC1)N1C[C@H](c2ccc(OC(F)(F)F)cc2)C[C@H](c2nc(C3CC3)no2)C1,"binding, competition with immobilised ligand",1 µM,100
C[C@H]1CCN(c2nccc(-c3cnn4ncccc34)n2)C1,binding,1 µM,66
CNC(=O)Nc1ccc2c(c1)[C@@]1(CC2)OC(=O)N(CC(=O)N(Cc2ccc(F)cc2)[C@@H](C)C(F)(F)F)C1=O,"cell-free assay, competition with immobilised ligand",1 µM,100
CN(C)c1nccc(-c2cnc3ncccn23)n1,binding,1 µM,100
CNC(=O)[C@@H]1CC[C@@H](n2c(-c3ccc4cnccc4c3)nc3ccc(C(=O)NCc4cccc(C(N)=O)c4)cc32)C1,"binding, competition with immobilised ligand",1 µM,80
CN(c1nccc(-c2cnn3ncccc23)n1)C1CC1,binding,1 µM,100
O=C(O)[C@H]1[C@H](Cn2nnc3ccccc3c2=O)CC[C@@H]1C(=O)c1ccc(OCCC2CCOCC2)cc1,"binding, competition with immobilised ligand",1 µM,95
